Laboratory results reported in ChEMBL document CHEMBL4196141, “Improved Antibacterial Activity of the Marine Peptide N6 against Intracellular Salmonella Typhimurium by Conjugating with the Cell-Penetrating Peptide Tat11 via a Cleavable Linker” (J Med Chem, 2018).
In brackets after ≈: the same amount, converted by molar mass. Activity calls are given as the source filed them. No cut-off for these calls is given here. Positions of bridges follow the written chain, without caps; N, C: chain ends. Residues, ends and D or L forms follow the SMILES beside them.

What was measured:
Salmonella typhimurium [1] = assay: Antibacterial activity against Salmonella typhimurium ATCC 14028 infected in ICR mouse model of peritonitis assessed as reduction colony forming units in kidney at 1 to 2 umol/kg, ip dosed at 2 hrs post infection and measured after 10 hrs post dose relative to marine peptide N6; type: functional, Salmonella enterica subsp. enterica serovar Typhimurium; parameters: scale not given: the % may be the effect or the level left
In short: (§1)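 Female ICR mice, six weeks old (six per group), were infected ip with S. Typhimurium ATCC14028 (5 × 10^5 CFU, 0.5 mL). Peptide was given ip at 1, 1.5 or 2 µmol/kg 2 h post-infection. Mice were killed 10 h after treatment, and kidneys and spleens were homogenized in sterile PBS for CFU counts of translocated bacteria. PBS-treated mice served as negative control, ciprofloxacin-treated mice as positive.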

Salmonella typhimurium [2] = assay: Bactericidal activity against 2 hrs-gentamicin pre-exposed Salmonella typhimurium ATCC 14028 assessed as reduction colony forming units at 20 uM incubated for 10 hrs relative to marine peptide N6; type: functional, Salmonella enterica subsp. enterica serovar Typhimurium; parameters: scale not given: the % may be the effect or the level left
In short: (§2)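 Macrophage protection assay. RAW264.7 cells (5 × 10^4/well, 24 h) were infected with S. Typhimurium ATCC14028 at MOI 10 for 1 h in DMEM/10% FBS, exposed to 100 µg/mL gentamicin for 2 h at 37 °C, and PBS-washed. Peptides in DMEM/10% FBS were added for 10 h. Cells were lysed with 0.1% Triton X-100 and CFU plated; log10 CFU reduction versus untreated cells. Three replicates; two independent experiments; one-way ANOVA with Tukey.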

[3] = Drug internalization in mouse RAW264.7 using FITC-labeled compound at 2 uM pre-incubated for 1 hr with lipid rafts disruptor methyl-beta-cyclodextrin followed by compound addition and subsequent incubation for 2 hrs by flow cytometry; type: ADME, cell-based; conditions: raw264.7, 2 h
In short: (§3)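 RAW264.7 cells were pretreated 1 h at 37 °C with 3 mM amiloride, 20 µM nocodazole, 6 µg/mL chlorpromazine or 5 mM MβCD. FITC-labeled peptide was then added for 2 h at 37 °C. Extracellular fluorescence was quenched with 0.4% Trypan blue and intracellular fluorescence read by flow cytometry against an untreated control.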

[4] = Induction of hemolysis in mouse RBC at 100 uM incubated for 1 hrs at 37 degC; type: cell-based, Erythrocyte; conditions: red blood cells (erythrocytes), read-out: Activity
In short: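 Fresh mouse erythrocytes were washed three times in 0.9% NaCl, and an 8% suspension was incubated with peptide (2-fold dilutions, 100 to 0.3125 µM) for 1 h at 37 °C. Released hemoglobin was read at 540 nm. 1% Triton X-100 defined 100% lysis; polymyxin served as positive control and NaCl as negative.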

Salmonella typhimurium [5] = assay: Antibacterial activity against Salmonella typhimurium ATCC 14028 infected in ICR mouse model of peritonitis assessed as reduction colony forming units in total peritoneal fluids at 1 umol/kg, ip dosed at 2 hrs post infection and measured after 10 hrs post dose; type: functional, Salmonella enterica subsp. enterica serovar Typhimurium
In short: (§4)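 Six-week-old female ICR mice (six per group) received ip S. Typhimurium ATCC14028 (5 × 10^5 CFU, 0.5 mL). Peptide was given ip 2 h post-infection and mice were killed 10 h after treatment. Peritoneum was lavaged with 5 mL ice-cold PBS and total CFU counted. For intracellular CFU, pelleted cells were treated with 100 µg/mL gentamicin for 1 h at 37 °C, washed, lysed and plated. PBS served as negative control, ciprofloxacin as positive.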

Salmonella typhimurium [6] = assay: Bactericidal activity against 2 hrs-gentamicin pre-exposed Salmonella typhimurium ATCC 14028 assessed as effect on bacterial re-growth at 10 uM measured after 9 hrs; type: functional, organism-based; conditions: Salmonella enterica subsp. enterica serovar Typhimurium
In short: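 RAW264.7 cells in DMEM/10% FBS were infected with S. Typhimurium ATCC14028 at MOI 10 for 1 h, then given 100 µg/mL gentamicin for 2 h at 37 °C and washed. Cells were treated with 10 µM agent for 1, 3, 6, 9 and 12 h, lysed with 0.1% Triton X-100, and surviving intracellular bacteria were serially diluted and plated for CFU.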

Salmonella typhimurium [7] = assay: Antibacterial activity against Salmonella typhimurium ATCC 14028 infected in ICR mouse model of peritonitis assessed as reduction colony forming units in intracellular fluids at 1 umol/kg, ip dosed at 2 hrs post infection and measured after 10 hrs post dose; type: functional, Salmonella enterica subsp. enterica serovar Typhimurium; in short: as §4
[8] = Cytotoxicity in mouse RAW264.7 assessed as cell survival at 100 uM incubated for 8 hrs by MTT assay; type: cell-based; conditions: RAW264.7 cells, read-out: Survival
In short: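 RAW264.7 cells seeded at 2.5 × 10^4 cells/well, cultured 24 h, then exposed for 8 h to 2-fold dilutions from 100 to 0.625 µM. MTT at 5 mg/mL added for 4 h, formazan dissolved in DMSO, absorbance read at 570 nm. Untreated cells served as control. Samples run in triplicate.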

[9] = Drug internalization in mouse RAW264.7 using FITC-labeled compound at 2 uM pre-incubated for 1 hr with tubulin polymerization inhibitor nocodazole followed by compound addition and subsequent incubation for 2 hrs by flow cytometry; type: ADME, cell-based; conditions: raw264.7, 2 h; in short: as §3
[10] = Drug internalization in mouse RAW264.7 using FITC-labeled compound at 2 uM incubated for 2 hrs at 4 degC by flow cytometry; type: ADME, cell-based; conditions: raw264.7, 2 h
Salmonella typhimurium [11] = assay: Bactericidal activity against 2 hrs-gentamicin pre-exposed Salmonella typhimurium ATCC 14028 assessed as reduction colony forming units at 50 uM incubated for 10 hrs relative to marine peptide N6; type: functional, Salmonella enterica subsp. enterica serovar Typhimurium; parameters: scale not given: the % may be the effect or the level left; in short: as §2
Salmonella typhimurium [12] = assay: Antibacterial activity against Salmonella typhimurium ATCC 14028 incubated for 16 to 18 hrs at pH 7.2 by broth microdilution method; type: functional, Salmonella enterica subsp. enterica serovar Typhimurium; conditions: Salmonella enterica
In short: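 Broth microdilution in MH broth. S. Typhimurium ATCC14028 was grown overnight at 37 °C to semi-log phase, pelleted, and diluted to OD600 0.01; final inoculum was 5 × 10^5 CFU/mL. Plates were incubated 16–18 h at 37 °C. MIC is the lowest peptide concentration with no visible growth. Data are in duplicate from at least two independent experiments.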

Salmonella typhimurium [13] = assay: Antibacterial activity against Salmonella typhimurium ATCC 14028 infected in ICR mouse model of peritonitis assessed as mouse survival at 1 umol/kg, ip dosed at 0.5 and 8 hrs post infection and measured daily for 7 days
Salmonella typhimurium [14] = assay: Bactericidal activity against 2 hrs-gentamicin pre-exposed Salmonella typhimurium ATCC 14028 assessed as reduction colony forming units at 20 uM incubated for 10 hrs; type: functional, Salmonella enterica subsp. enterica serovar Typhimurium; in short: as §2
Salmonella typhimurium [15] = assay: Antibacterial activity against Salmonella typhimurium ATCC 14028 using 1 hr cathepsin B pre-treated compound at pH 5 incubated for 16 to 18 hrs at by broth microdilution method; type: functional, Salmonella enterica subsp. enterica serovar Typhimurium; conditions: Salmonella enterica
In short: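 Cathepsin B (bovine spleen, 10 µg/mL) was added for 1 h at 37 °C, and the reaction was stopped with 9 volumes of MHB. MIC was then run by broth microdilution (5 × 10^5 CFU/mL, 16–18 h, 37 °C) in medium adjusted to pH 5.0.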

Salmonella typhimurium [16] = assay: Antibacterial activity against Salmonella typhimurium ATCC 14028 infected in ICR mouse model of peritonitis assessed as reduction colony forming units in spleen at 1 to 2 umol/kg, ip dosed at 2 hrs post infection and measured after 10 hrs post dose relative to marine peptide N6; type: functional, Salmonella enterica subsp. enterica serovar Typhimurium; parameters: scale not given: the % may be the effect or the level left; in short: as §1
[17] = Drug internalization in mouse RAW264.7 using FITC-labeled compound at 2 uM pre-incubated for 1 hr with macropinocytosis inhibitor amiloride followed by compound addition and subsequent incubation for 2 hrs by flow cytometry; type: ADME, cell-based; conditions: raw264.7, 2 h; in short: as §3

Compound | Activity (Salmonella typhimurium [1]) [%] | Activity (Salmonella typhimurium [2]) [%] | Drug uptake [3] | hemolysis at 1 h, 100 µM [4] [%] | Activity (Salmonella typhimurium [5]) [log10CFU] | Activity (Salmonella typhimurium [6]) | Activity (Salmonella typhimurium [7]) [log10CFU] | viability at 8 h, 100 µM [8] [%] | Drug uptake [9] | Drug uptake [10] | Activity (Salmonella typhimurium [11]) [%] | MIC (Salmonella typhimurium [12]) [µM] | Activity (Salmonella typhimurium [13]) [%] | Activity (Salmonella typhimurium [14]) [log10CFU] | MIC (Salmonella typhimurium [15]) [µM] | Activity (Salmonella typhimurium [16]) [%] | Drug uptake [17]
CC(C)[C@@H]1NC(=O)CNC(=O)[C@H](CC(N)=O)NC(=O)[C@H](CCCNC(=N)N)NC(=O)[C@H](Cc2ccc(O)cc2)NC(=O)[C@H](C(C)C)NC(=O)[C@@H](NC(=O)[C@@H](NC(=O)[C@H](CC(N)=O)NC(=O)[C@H](Cc2c[nH]c3ccccc23)NC(=O)[C@H](C)NC(=O)[C@H](Cc2ccccc2)NC(=O)CN)C(C)C)CSSC[C@@H](C(=O)N[C@@H](Cc2cnc[nH]2)C(=O)N[C@@H](CCCNC(=N)N)C(=O)N[C@@H](CCCNC(=N)N)C(=O)N[C@@H](C)C(=O)N[C@@H](CC(N)=O)C(N)=O)NC(=O)[C@H](C(C)C)NC(=O)[C@H](CCCNC(=N)N)NC1=O (H-GFAWNVCVYRNGVRVCHRRAN-NH2; disulfide 7-16) | 200 | 96.3 | Active | 2.05 | 3.04 | inactive | 2.22 | 93.5 | Not Active | Not Active | 97.6 | 0.81 (≈ 2 µg/mL) | 66.7 | 2.01 | 1.62 (≈ 4.01 µg/mL) | 200 | Not Active
CC(C)[C@H](NC(=O)CCCCCN1C(=O)CC(SC[C@H](N)C(=O)N[C@@H](Cc2ccc(O)cc2)C(=O)NCC(=O)N[C@@H](CCCNC(=N)N)C(=O)N[C@@H](CCCCN)C(=O)N[C@@H](CCCCN)C(=O)N[C@@H](CCCNC(=N)N)C(=O)N[C@@H](CCCNC(=N)N)C(=O)N[C@@H](CCC(N)=O)C(=O)N[C@@H](CCCNC(=N)N)C(=O)N[C@@H](CCCNC(=N)N)C(=O)N[C@@H](CCCNC(=N)N)C(=O)O)C1=O)C(=O)N[C@@H](CCCNC(N)=O)C(=O)Nc1ccc(COC(=O)NCC(=O)N[C@@H](Cc2ccccc2)C(=O)N[C@@H](C)C(=O)N[C@@H](Cc2c[nH]c3ccccc23)C(=O)N[C@@H](CC(N)=O)C(=O)N[C@H](C(=O)N[C@H]2CSSC[C@@H](C(=O)N[C@@H](Cc3cnc[nH]3)C(=O)N[C@@H](CCCNC(=N)N)C(=O)N[C@@H](CCCNC(=N)N)C(=O)N[C@@H](C)C(=O)N[C@@H](CC(N)=O)C(=O)O)NC(=O)[C@H](C(C)C)NC(=O)[C@H](CCCNC(=N)N)NC(=O)[C@H](C(C)C)NC(=O)CNC(=O)[C@H](CC(N)=O)NC(=O)[C@H](CCCNC(=N)N)NC(=O)[C@H](Cc3ccc(O)cc3)NC(=O)[C@H](C(C)C)NC2=O)C(C)C)cc1 (some centres undefined) | 81 | 67.2 | Active | 3.81 | 1.87 | inactive | 1.39 | 88.9 | Not Active | Not Active | 76.2 | > 27.2 | 66.7 | 1.06 | 1.7 (≈ 8.05 µg/mL) | 81 | Active
